Results: ChEMBL document CHEMBL3632503, “Antiproliferative and antiplasmodial compounds from selected Streptomyces species” (Bioorg Med Chem Lett, 2015)

Experiments:
Plasmodium falciparum = assay: Antiplasmodial activity against Plasmodium falciparum Dd2 assessed as growth inhibition after 72 hrs by SYBR Green I dye based assay; type: functional, organism-based; settings: Dd2, 72 h
In short: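 Ring-stage parasite cultures at 1% hematocrit and 1% parasitemia, grown 72 h at 37 °C with increasing drug concentrations under 5.05% CO2/4.93% O2/90.2% N2. Viability read by DNA quantitation with SYBR Green I in lysis buffer (0.4 µL dye per mL lysis buffer). IC50 from nonlinear regression curve fitting.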

A2058 [1] = assay: Antiproliferative activity against human A2058 cells after 96 hrs by CellTitre-Glo luminescent assay; type: functional, cell-based; settings: A2058, 96 h
A2780 = assay: Antiproliferative activity against human A2780 cells after […] by Alamar Blue assay; type: functional, cell-based
A2058 [2] = assay: Selectivity ratio of IC50 for human A2780 cells to IC50 for human A2058 cells; type: functional
[3] = Antiproliferative activity against human H522-T1 cells after 96 hrs by CellTitre-Glo luminescent assay; type: functional, cell-based; settings: H522-T1, 96 h

SMILES | IC50 (Plasmodium falciparum) | IC50 (A2058 [1]) | IC50 (A2780) | Ratio IC50 (A2058 [2]) | IC50 [3]
Cn1c(=O)/c(=C/c2ccccc2)[nH]c(=O)/c1=C/c1ccccc1 | 6570 nM |  |  |  | 
CC[C@H]1C[C@@H]2CC[C@@H](O2)[C@@H](C)C(=O)O[C@H](C)C[C@H]2CC[C@H](O2)[C@H](C)C(=O)O[C@@H](C)C[C@@H]2CC[C@@H](O2)[C@@H](C)C(=O)O[C@H](C)C[C@H]2CC[C@H](O2)[C@H](C)C(=O)O1 [MONACTIN] |  | 20 nM | 130 nM | 6.5 | 10 nM
CC[C@H]1C[C@@H]2CC[C@@H](O2)[C@@H](C)C(=O)O[C@H](C)C[C@H]2CC[C@H](O2)[C@H](C)C(=O)O[C@@H](CC)C[C@@H]2CC[C@@H](O2)[C@@H](C)C(=O)O[C@H](C)C[C@H]2CC[C@H](O2)[C@H](C)C(=O)O1 [DINACTIN] |  | 20 nM | 260 nM | 13 | 10 nM
C=C1NC(=O)[C@H]([C@H](C)OC)N(C)C1=O | 50000 nM |  |  |  | 
C[C@@H]1C[C@H]2CC[C@H](O2)[C@H](C)C(=O)O[C@@H](C)C[C@@H]2CC[C@@H](O2)[C@@H](C)C(=O)O[C@H](C)C[C@H]2CC[C@@H](O2)[C@H](C)C(=O)O[C@@H](C)C[C@@H]2CC[C@@H](O2)[C@@H](C)C(=O)O1 [NONACTIN] |  | 260 nM | 160 nM |  | 190 nM
